Laboratory results: ChEMBL document CHEMBL1125276 (J Med Chem, 1991)

How the values were obtained:
[1] = system: P388; test: Compound was tested for T/C range at optimal dose of 1.00 mg/kg for antitumor activity against P388 leukemia cells in mice; value ranges from 234-302; type: functional, Mus musculus
[2] = system: P388; test: Long-term survivors (LTS) for 60 days at optimal dose of 1.00 mg/kg for antitumor activity against P388 leukemia cells in 12 mice.; type: functional, Mus musculus
[3] = target: Tubulin; test: The compound tested for the inhibition of tubulin polymerization.; type: functional
Procedure, shortened: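 Tubulin was partially purified from dog brain by polymerization/depolymerization cycles and used at 0.5 mg/mL. Compounds were added in DMSO (10 µL per 500 µL reaction) at 10^-6 to 10^-9 M, with DMSO-only controls. Polymerization was followed by turbidity at 350 nm. Rates from two separate experiments were plotted against concentration, and IC50 was read graphically.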

[4] = system: L1210; test: Tested for the inhibition of L1210 cell proliferation.; type: functional, cell-based; settings: Mus musculus
Procedure, shortened: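 L1210 cells were grown in RPMI 1640 with 10% FCS, 2 mM L-glutamine and 10 mM HEPES (pH 7.4). Exponential-phase cells (10^5 cells/mL) were exposed for 24 h to 5 drug concentrations in triplicate, then pulsed 3 h with 0.5 µCi/mL [3H]thymidine. Cells were harvested onto filters and counted. IC50 is 50% inhibition of incorporation versus untreated cells, given as the mean of 2–5 independent experiments.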

[5] = system: P388; test: Long-term survivors (LTS) for 60 days at optimal dose of 0.15 mg/kg for antitumor activity against P388 leukemia cells in 25 mice.; type: functional, Mus musculus
[6] = system: P388; test: Compound was tested for T/C range at optimal dose of 0.15 mg/kg for antitumor activity against P388 leukemia cells in mice; value ranges from 168-600; type: functional, Mus musculus
[7] = system: P388; test: Long-term survivors (LTS) for 60 days at optimal dose of 1.00 mg/kg for antitumor activity against P388 leukemia cells in 6 mice.; type: functional, Mus musculus
[8] = system: P388; test: Compound was tested for T/C range at optimal dose of 1.00 mg/kg for antitumor activity against P388 leukemia cells in mice.; type: functional, Mus musculus
[9] = system: P388; test: Long-term survivors (LTS) for 60 days at optimal dose of 3.0 mg/kg for antitumor activity against P388 leukemia cells in 6 mice.; type: functional, Mus musculus
[10] = system: P388; test: Compound was tested for T/C range at optimal dose of 3.0 mg/kg for antitumor activity against P388 leukemia cells in mice.; type: functional, Mus musculus
[11] = system: P388; test: Long-term survivors (LTS) for 60 days at optimal dose of 1.00 mg/kg for antitumor activity against P388 leukemia cells in 5 mice.; type: functional, Mus musculus
[12] = system: P388; test: Compound was tested for T/C range at optimal dose of 20.0 mg/kg for antitumor activity against P388 leukemia cells in mice.; type: functional, Mus musculus
[13] = system: P388; test: Long-term survivors (LTS) for 60 days at optimal dose of 20.0 mg/kg for antitumor activity against P388 leukemia cells in 5 mice; type: functional, Mus musculus
[14] = system: P388; test: Compound was tested for T/C range at optimal dose of 40.0 mg/kg for antitumor activity against P388 leukemia cells in mice.; type: functional, Mus musculus
[15] = system: P388; test: Long-term survivors (LTS) for 60 days at optimal dose of 40.0 mg/kg for antitumor activity against P388 leukemia cells in 6 mice.; type: functional, Mus musculus
[16] = system: P388; test: Compound was tested for T/C range at optimal dose of 12.00 mg/kg for antitumor activity against P388 leukemia cells in mice.; type: functional, Mus musculus
[17] = system: P388; test: Long-term survivors (LTS) for 60 days at optimal dose of 12.00 mg/kg for antitumor activity against P388 leukemia cells in 5 mice.; type: functional, Mus musculus
[18] = system: P388; test: Compound was tested for T/C range at optimal dose of 0.5 mg/kg for antitumor activity against P388 leukemia cells in mice; value ranges from 160-447; type: functional, Mus musculus
[19] = system: P388; test: Long-term survivors (LTS) for 60 days at optimal dose of 0.5 mg/kg for antitumor activity against P388 leukemia cells in 54 mice.; type: functional, Mus musculus
[20] = system: P388; test: Compound was tested for T/C range at optimal dose of 5.00 mg/kg for antitumor activity against P388 leukemia cells in mice; value ranges from 149-224; type: functional, Mus musculus
[21] = system: P388; test: Long-term survivors (LTS) for 60 days at optimal dose of 5.00 mg/kg for antitumor activity against P388 leukemia cells in 12 mice.; type: functional, Mus musculus
[22] = system: P388; test: Long-term survivors (LTS) for 60 days at optimal dose of 0.5 mg/kg for antitumor activity against P388 leukemia cells in 96 mice.; type: functional, Mus musculus
[23] = system: P388; test: Compound was tested for T/C range at optimal dose of 0.5 mg/kg for antitumor activity against P388 leukemia cells in mice; value ranges from 151-480; type: functional, Mus musculus
[24] = system: P388; test: Long-term survivors (LTS) for 60 days at optimal dose of 3.0 mg/kg for antitumor activity against P388 leukemia cells in 15 mice.; type: functional, Mus musculus
[25] = system: P388; test: Compound was tested for T/C range at optimal dose of 3.0 mg/kg for antitumor activity against P388 leukemia cells in mice; value ranges from 165-181; type: functional, Mus musculus
[26] = system: P388; test: Compound was tested for T/C range at optimal dose of 100 mg/kg for antitumor activity against P388 leukemia cells in mice; value ranges from 150-285; type: functional, Mus musculus
[27] = system: P388; test: Long-term survivors (LTS) for 60 days at optimal dose of 100 mg/kg for antitumor activity against P388 leukemia cells in 54 mice.; type: functional, Mus musculus

## C=CCC(NC(=O)[C@@]1(O)[C@H](O)[C@]2(CC)C=CCN3CC[C@@]4(c5cc([C@@]6(C(=O)OC)C[C@@H]7CN(CCc8c6[nH]c6ccccc86)C[C@](O)(CC)C7)c(OC)cc5N(C)[C@@H]14)[C@@H]32)P(=O)(OCC)OCC (some centres undefined)
[1]
  T/C: 234%
[2]
  LTS: 2
[3]
  IC50: 300 nM
[4]
  IC50: 3.7 nM

## CCOP(=O)(OCC)[C@@H](NC(=O)[C@@]1(O)[C@H](O)[C@]2(CC)C=CCN3CC[C@@]4(c5cc([C@@]6(C(=O)OC)C[C@@H]7CN(CCc8c6[nH]c6ccccc86)C[C@](O)(CC)C7)c(OC)cc5N(C)[C@@H]14)[C@@H]32)C(C)C
[3]
  IC50: 400 nM
[5]
  LTS: 8
[4]
  IC50: 0.43 nM
[6]
  T/C: 168%

## CCOP(=O)(OCC)[C@@H](C)NC(=O)[C@@]1(O)[C@H](O)[C@]2(CC)C=CCN3CC[C@@]4(c5cc([C@@]6(C(=O)OC)C[C@@H]7CN(CCc8c6[nH]c6ccccc86)C[C@](O)(CC)C7)c(OC)cc5N(C)[C@@H]14)[C@@H]32
[7]
  LTS: 0
[3]
  IC50: 80 nM
[4]
  IC50: 37 nM
[8]
  T/C: 145%

## CCOP(=O)(OCC)[C@H](NC(=O)[C@@]1(O)[C@H](O)[C@]2(CC)C=CCN3CC[C@@]4(c5cc([C@@]6(C(=O)OC)C[C@@H]7CN(CCc8c6[nH]c6ccccc86)C[C@](O)(CC)C7)c(OC)cc5N(C)[C@@H]14)[C@@H]32)C(C)C
[9]
  LTS: 0
[3]
  IC50: 800 nM
[10]
  T/C: 135%
[4]
  IC50: 10.9 nM

## C=CC[C@H](NC(=O)[C@@]1(O)[C@H](O)[C@]2(CC)C=CCN3CC[C@@]4(c5cc([C@@]6(C(=O)OC)C[C@@H]7CN(CCc8c6[nH]c6ccccc86)C[C@](O)(CC)C7)c(OC)cc5N(C)[C@@H]14)[C@@H]32)P(=O)(OCC)OCC
[4]
  IC50: 1.29 nM
[8]
  T/C: 294%
[11]
  LTS: 0

## CCOP(=O)(OCC)[C@@H](Cc1ccccc1)NC(=O)[C@@]1(O)[C@H](O)[C@]2(CC)C=CCN3CC[C@@]4(c5cc([C@@]6(C(=O)OC)C[C@@H]7CN(CCc8c6[nH]c6ccccc86)C[C@](O)(CC)C7)c(OC)cc5N(C)[C@@H]14)[C@@H]32
[12]
  T/C: 261%
[4]
  IC50: 14.3 nM
[13]
  LTS: 1

## CCOP(=O)(OCC)[C@H](Cc1c[nH]c2ccccc12)NC(=O)[C@@]1(O)[C@H](O)[C@]2(CC)C=CCN3CC[C@@]4(c5cc([C@@]6(C(=O)OC)C[C@@H]7CN(CCc8c6[nH]c6ccccc86)C[C@](O)(CC)C7)c(OC)cc5N(C)[C@@H]14)[C@@H]32
[14]
  T/C: 188%
[15]
  LTS: 0
[3]
  IC50: 100 nM
[4]
  IC50: 64.7 nM

## CCOP(=O)(CNC(=O)[C@@]1(O)[C@H](O)[C@]2(CC)C=CCN3CC[C@@]4(c5cc([C@@]6(C(=O)OC)C[C@@H]7CN(CCc8c6[nH]c6ccccc86)C[C@](O)(CC)C7)c(OC)cc5N(C)[C@@H]14)[C@@H]32)OCC
[9]
  LTS: 1
[3]
  IC50: 300 nM
[10]
  T/C: 230%
[4]
  IC50: 17.8 nM

## CCOP(=O)(OCC)[C@@H](Cc1c[nH]c2ccccc12)NC(=O)[C@@]1(O)[C@H](O)[C@]2(CC)C=CCN3CC[C@@]4(c5cc([C@@]6(C(=O)OC)C[C@@H]7CN(CCc8c6[nH]c6ccccc86)C[C@](O)(CC)C7)c(OC)cc5N(C)[C@@H]14)[C@@H]32
[14]
  T/C: 197%
[15]
  LTS: 0
[3]
  IC50: 100 nM
[4]
  IC50: 36.7 nM

## C=CC[C@@H](NC(=O)[C@@]1(O)[C@H](O)[C@]2(CC)C=CCN3CC[C@@]4(c5cc([C@@]6(C(=O)OC)C[C@@H]7CN(CCc8c6[nH]c6ccccc86)C[C@](O)(CC)C7)c(OC)cc5N(C)[C@@H]14)[C@@H]32)P(=O)(OCC)OCC
[16]
  T/C: 195%
[4]
  IC50: 26.4 nM
[17]
  LTS: 0

## CCOP(=O)(OCC)C(NC(=O)[C@@]1(O)[C@H](O)[C@]2(CC)C=CCN3CC[C@@]4(c5cc([C@@]6(C(=O)OC)C[C@@H]7CN(CCc8c6[nH]c6ccccc86)C[C@](O)(CC)C7)c(OC)cc5N(C)[C@@H]14)[C@@H]32)C(C)C (mixture of isomers)
[18]
  T/C: 160%
[3]
  IC50: 300 nM
[4]
  IC50: 0.64 nM
[19]
  LTS: 11

## CCOP(=O)(OCC)C(Cc1ccccc1)NC(=O)[C@@]1(O)[C@H](O)[C@]2(CC)C=CCN3CC[C@@]4(c5cc([C@@]6(C(=O)OC)C[C@@H]7CN(CCc8c6[nH]c6ccccc86)C[C@](O)(CC)C7)c(OC)cc5N(C)[C@@H]14)[C@@H]32 (mixture of isomers)
[20]
  T/C: 149%
[21]
  LTS: 0
[3]
  IC50: 70 nM
[4]
  IC50: 46 nM

## CCOP(=O)(OCC)C(C)NC(=O)[C@@]1(O)[C@H](O)[C@]2(CC)C=CCN3CC[C@@]4(c5cc([C@@]6(C(=O)OC)C[C@@H]7CN(CCc8c6[nH]c6ccccc86)C[C@](O)(CC)C7)c(OC)cc5N(C)[C@@H]14)[C@@H]32 (mixture of isomers)
[22]
  LTS: 7
[3]
  IC50: 100 nM
[23]
  T/C: 151%
[4]
  IC50: 2.5 nM

## CCCCCC(NC(=O)[C@@]1(O)[C@H](O)[C@]2(CC)C=CCN3CC[C@@]4(c5cc([C@@]6(C(=O)OC)C[C@@H]7CN(CCc8c6[nH]c6ccccc86)C[C@](O)(CC)C7)c(OC)cc5N(C)[C@@H]14)[C@@H]32)P(=O)(OCC)OCC (mixture of isomers)
[9]
  LTS: 0
[3]
  IC50: 20 nM
[10]
  T/C: 203%
[4]
  IC50: 3.97 nM

## CCOC(=O)CC(NC(=O)[C@@]1(O)[C@H](O)[C@]2(CC)C=CCN3CC[C@@]4(c5cc([C@@]6(C(=O)OC)C[C@@H]7CN(CCc8c6[nH]c6ccccc86)C[C@](O)(CC)C7)c(OC)cc5N(C)[C@@H]14)[C@@H]32)P(=O)(OCC)OCC (mixture of isomers)
[9]
  LTS: 0
[3]
  IC50: 300 nM
[10]
  T/C: 122%
[4]
  IC50: 2.77 nM

## CC[C@]1(O)C[C@H]2CN(CCc3c([nH]c4ccccc34)[C@@](C(=O)OC)(c3cc4c(cc3OC)N(C=O)[C@H]3[C@@](O)(C(=O)OC)[C@H](OC(C)=O)[C@]5(CC)C=CCN6CC[C@]43[C@@H]65)C2)C1 [VINCRISTINE]
[24]
  LTS: 0
[3]
  IC50: 500 nM
[4]
  IC50: 4.85 nM
[25]
  T/C: 165%

## CCOC(=O)C(Cc1c[nH]c2ccccc12)NC(=O)[C@@]1(O)[C@H](O)[C@]2(CC)C=CCN3CC[C@@]4(c5cc([C@@]6(C(=O)OC)C[C@@H]7CN(CCc8c6[nH]c6ccccc86)C[C@](O)(CC)C7)c(OC)cc5N(C)[C@@H]14)[C@@H]32 (some centres undefined) [VINTRYPOL]
[26]
  T/C: 150%
[27]
  LTS: 2
[3]
  IC50: 200 nM
